Reference: PMC7043261 (Pharmacology Research & Perspectives, 2020)

How the values were obtained:
[1] = system: formalin‐induced pain responses in rats; details: ref 34 (Maione et al (2007)); cited from earlier work
motor coordination = details: ref 17 (Watabiki et al (2017)); cited from earlier work
[2] = system: CFA‐induced mechanical allodynia in rats; assay: CFA‐induced inflammatory pain; type: in vivo; details: rat, 1 and 4 hours after administration
How it was run: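 Male Sprague‐Dawley rats received 50% CFA intraplantar (0.1 mL, right hind paw). PWT was measured 5 days later by von Frey up‐down method. The test compound (0.5% HPMC suspension) was dosed orally 1 h before PWT. Naproxen (0.5% methylcellulose) was dosed orally 4 h before PWT. Dosing volume 10 mL/kg. n=9, mean ± SEM; Steel's or Wilcoxon test.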

[3] = system: CFA‐induced mechanical allodynia in rats; details: cited from earlier work; for mechanical allodynia on CFA‐induced inflammatory pain: rats
catalepsy = details: ref 13 (Ahn et al (2011)); cited from earlier work
catalepsy in rats = assay: Catalepsy; type: in vivo; details: rat, cut‐off 90 s
rat FAAH = molecular target: T1, rat FAAH (Rattus norvegicus, UniProt P97612); assay: FAAH inhibition, rat brain microsomes, AAMCA fluorescence, IC50; type: biochemical
T1 sequence (P97612 1-579): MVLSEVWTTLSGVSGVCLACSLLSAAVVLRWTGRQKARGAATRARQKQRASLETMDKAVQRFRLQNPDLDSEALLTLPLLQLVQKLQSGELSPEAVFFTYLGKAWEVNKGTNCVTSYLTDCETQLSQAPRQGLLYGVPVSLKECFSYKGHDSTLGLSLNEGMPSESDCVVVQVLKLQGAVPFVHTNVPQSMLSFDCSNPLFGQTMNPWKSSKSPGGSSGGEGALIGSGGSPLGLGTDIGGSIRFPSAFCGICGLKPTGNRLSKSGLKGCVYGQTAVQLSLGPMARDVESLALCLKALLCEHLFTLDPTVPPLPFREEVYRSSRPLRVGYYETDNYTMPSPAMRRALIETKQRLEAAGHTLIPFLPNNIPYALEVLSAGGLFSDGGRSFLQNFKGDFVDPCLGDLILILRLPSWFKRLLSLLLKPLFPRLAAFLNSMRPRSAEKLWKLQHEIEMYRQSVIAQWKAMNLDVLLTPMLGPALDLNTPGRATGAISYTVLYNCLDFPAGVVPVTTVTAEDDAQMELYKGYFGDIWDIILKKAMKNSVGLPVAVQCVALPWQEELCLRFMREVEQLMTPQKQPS

5-HT2B (h) = 5-HT2B (h) (Homo sapiens, UniProt P41595); assay: Cerep BioPrint profiling and follow-up IC50; type: binding
[4] = system: CCI‐induced mechanical allodynia in rats; assay: CCI‐induced neuropathic pain; type: in vivo; details: rat, 4 hours
How it was run: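 Male Sprague‐Dawley rats. Under anesthesia, the left sciatic nerve was loosely tied with four ligatures at 1 mm intervals; in shams the right nerve was exposed but not ligated. On day 14 after surgery, the test compound (0.5% HPMC suspension) or pregabalin (saline) was given orally at 10 mL/kg 4 h before PWT. PWT was measured by von Frey up‐down method. n=8, mean ± SEM; Steel's or Wilcoxon test.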

[5] = system: motor coordination in rats; assay: Motor coordination; type: in vivo; details: rat, p.o., cut‐off 200 s
How it was run: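 Male Sprague‐Dawley rats were trained at 20 rpm on 2 consecutive days, up to five trials, until they walked ≥200 s. They were retrained in two sessions on test day; rats reaching the criterion once were used. Time on the rod (cut‐off 200 s) was recorded 1 h after the oral test compound or 2 h after pregabalin. n=10, mean ± SEM; Steel's test.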

[6] = system: formalin‐induced pain responses in rats; assay: Formalin test; type: in vivo; details: rat; for formalin‐induced pain responses, late phase: 10 to 45 minutes; for formalin‐induced pain responses, early phase: 0 to 10 minutes
How it was run: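 Male Wistar rats received oral dosing 1 h before injection: test compound in 0.5% HPMC or pregabalin in saline, 10 mL/kg. Then 0.5% formalin (50 µL) was injected into the left hind‐paw plantar surface. Flinching, licking and biting time was scored manually over 45 min: early phase 0–10 min, late phase 10–45 min. n=6, mean ± SEM; Dunnett's or Student's t‐test.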

[7] = system: AEA concentrations in rat brain; assay: AEA concentrations in rat brain; type: in vivo
[8] = molecular target: T2, human monoacylglycerol lipase (MAGL) (Homo sapiens, UniProt Q99685); assay: MAGL inhibitor screening assay kit; type: biochemical; details: 30 μmol/L
T2 sequence (Q99685 1-303): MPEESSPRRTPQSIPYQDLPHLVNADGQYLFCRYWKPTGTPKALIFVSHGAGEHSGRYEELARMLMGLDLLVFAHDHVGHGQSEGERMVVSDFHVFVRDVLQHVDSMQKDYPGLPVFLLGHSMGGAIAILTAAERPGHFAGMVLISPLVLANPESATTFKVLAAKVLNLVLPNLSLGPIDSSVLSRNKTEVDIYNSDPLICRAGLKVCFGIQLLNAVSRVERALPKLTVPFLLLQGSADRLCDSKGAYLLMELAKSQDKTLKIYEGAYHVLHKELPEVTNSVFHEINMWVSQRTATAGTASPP

PAF (h) = PAF (h) (Homo sapiens, UniProt P25105); assay: Cerep BioPrint profiling and follow-up IC50; type: binding
[9] = Pharmacokinetic study in rats; type: in vivo; details: male, Sprague-Dawley, rat, plasma
How it was run: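 Male Sprague‐Dawley rats. IV dose: 1 mg/kg in 40% dimethylacetamide/40% PEG400/20% water (1 mL/kg). Oral doses: 0.3, 1, 3 mg/kg as 0.5% HPMC suspension. Serial plasma was obtained by centrifugation (2,150g, 15 min, 4°C), extracted with ethyl acetate by supported‐liquid extraction, and reconstituted in 45% acetonitrile/55% 10 mmol/L ammonium acetate. Analysis by LC‐MS/MS; noncompartmental parameters.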

human FAAH = molecular target: T3, human FAAH (Homo sapiens, UniProt O00519); assay: FAAH inhibition, human microsomes; type: biochemical
T3 sequence (O00519 1-579): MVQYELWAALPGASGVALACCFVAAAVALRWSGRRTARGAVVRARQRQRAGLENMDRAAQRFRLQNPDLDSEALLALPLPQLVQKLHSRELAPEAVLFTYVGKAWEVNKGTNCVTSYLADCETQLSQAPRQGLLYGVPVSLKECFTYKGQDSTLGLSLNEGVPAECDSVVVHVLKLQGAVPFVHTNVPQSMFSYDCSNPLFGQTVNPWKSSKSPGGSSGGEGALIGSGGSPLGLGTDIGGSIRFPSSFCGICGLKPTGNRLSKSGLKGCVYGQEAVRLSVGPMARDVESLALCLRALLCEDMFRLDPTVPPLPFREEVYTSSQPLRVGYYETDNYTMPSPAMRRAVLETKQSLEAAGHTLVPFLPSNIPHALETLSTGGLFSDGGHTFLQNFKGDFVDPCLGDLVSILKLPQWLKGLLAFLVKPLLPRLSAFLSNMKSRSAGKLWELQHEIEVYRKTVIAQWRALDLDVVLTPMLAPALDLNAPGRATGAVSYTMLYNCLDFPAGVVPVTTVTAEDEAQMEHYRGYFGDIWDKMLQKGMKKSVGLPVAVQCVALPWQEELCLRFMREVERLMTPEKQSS

[10] = system: partial sciatic nerve ligation‐induced mechanical allodynia; details: rats; cited from earlier work
[11] = system: spinal nerve ligation‐induced mechanical allodynia; details: rats; single systemic administration; cited from earlier work
[12] = 30 mg/kg p.o. 1 hour before formalin

Sequence of 5-HT2B (h) (P41595 whole entry): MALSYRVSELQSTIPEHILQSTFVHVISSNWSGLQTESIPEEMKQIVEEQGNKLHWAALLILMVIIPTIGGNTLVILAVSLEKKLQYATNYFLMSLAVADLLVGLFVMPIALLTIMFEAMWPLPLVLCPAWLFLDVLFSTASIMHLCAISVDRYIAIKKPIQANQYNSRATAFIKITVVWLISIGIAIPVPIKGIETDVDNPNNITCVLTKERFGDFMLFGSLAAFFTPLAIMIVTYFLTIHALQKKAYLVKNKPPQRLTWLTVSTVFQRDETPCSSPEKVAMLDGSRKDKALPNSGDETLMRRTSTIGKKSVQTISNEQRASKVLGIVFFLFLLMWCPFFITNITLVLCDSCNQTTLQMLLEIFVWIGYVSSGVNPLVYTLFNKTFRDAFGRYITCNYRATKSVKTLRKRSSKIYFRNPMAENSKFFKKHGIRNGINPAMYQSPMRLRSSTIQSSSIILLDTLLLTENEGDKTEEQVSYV
Sequence of PAF (h) (P25105 whole entry): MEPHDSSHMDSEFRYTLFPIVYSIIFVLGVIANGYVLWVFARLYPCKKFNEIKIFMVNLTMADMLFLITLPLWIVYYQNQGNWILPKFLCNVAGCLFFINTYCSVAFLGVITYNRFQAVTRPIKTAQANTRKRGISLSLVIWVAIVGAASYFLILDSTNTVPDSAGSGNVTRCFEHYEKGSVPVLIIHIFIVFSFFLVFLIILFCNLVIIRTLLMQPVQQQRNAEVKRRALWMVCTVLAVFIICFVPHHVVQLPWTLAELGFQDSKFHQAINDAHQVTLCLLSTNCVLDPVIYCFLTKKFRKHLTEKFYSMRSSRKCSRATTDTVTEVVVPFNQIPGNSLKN

CCCCC/C=C\C/C=C\C/C=C\C/C=C\CCCC(=O)NCCc1c[nH]c2ccc(O)cc12 [AA‐5‐HT, N‐arachidonoyl‐serotonin]
formalin‐induced pain responses [1]: significantly decreased formalin‐induced pain responses only in the late phase

O=C(Nc1ccccc1)C1CCN(C(=O)Oc2cccnc2)CC1 [ASP8477, 3‐pyridyl 4‐(phenylcarbamoyl)piperidine‐1‐carboxylate]
effect on motor coordination (motor coordination): did not affect motor coordination up to 30 mg/kg

COc1ccc2cc([C@H](C)C(=O)O)ccc2c1 [Naproxen, (S)‐(+)‐6‐methoxy‐α‐methyl‐2‐naphthaleneacetic acid, reference compound]
mechanical allodynia (PWT), CFA‐induced inflammatory pain ([2]; 15 mg/kg p.o.): significantly suppressed

O=C(Nc1cccnc1)N1CCC(Cc2cccc(Oc3ccc(C(F)(F)F)cn3)c2)CC1 [PF‐3845, N‐3‐pyridinyl‐4‐[[3‐[[5‐(trifluoromethyl)‐2‐pyridinyl]oxy]phenyl]methyl]‐1‐piperidinecarboxamide]
mechanical allodynia on CFA‐induced inflammatory pain [3]: improved mechanical allodynia

O=C(Nc1cccnn1)N1CCC(=Cc2cccc(Oc3ccc(C(F)(F)F)cn3)c2)CC1 [PF‐04457845, N‐pyridazin‐3‐yl‐4‐(3‐{[5‐(trifluoromethyl)pyridin‐2‐yl]oxy}benzylidene)piperidine‐1‐carboxamide]
effects on catalepsy (catalepsy): no effects on catalepsy up to 100‐fold higher dose | mechanical allodynia on CFA‐induced inflammatory pain [3]: improved mechanical allodynia | minimum effective dose in CFA‐induced inflammatory pain ([3]; ref 13 (Ahn et al (2011))): 0.1 mg/kg

O=C(Nc1cccnn1)N1CCN([C@@H]2CCOc3cc(C(F)(F)F)ccc32)CC1 [PKM‐833, (R)‐N‐(pyridazin‐3‐yl)‐4‐(7‐(trifluoromethyl)chroman‐4‐yl)piperazine‐1‐carboxamide]
Duration (s), catalepsy (catalepsy in rats; 10 mg/kg, p.o., 1 h): 0.5 ± 0.1 s | Duration (s), catalepsy (catalepsy in rats; 10 mg/kg, p.o., 4 h): 3.7 ± 1.9 s | Duration (s), catalepsy (catalepsy in rats; 30 mg/kg, p.o., 1 h): 0.8 ± 0.2 s | Duration (s), catalepsy (catalepsy in rats; 30 mg/kg, p.o., 4 h): 1.0 ± 0.3 s | IC50 (rat FAAH): 10 ± 3 nM | IC50 (5-HT2B (h)): 6400 nM | mechanical allodynia (PWT), CCI‐induced neuropathic pain ([4]; PKM‐833 30 mg/kg p.o. (3‐30 mg/kg tested)): did not attenuate | Duration (s) on rotarod ([5]; 10 mg/kg, 1 h): 200 ± 0 s | Duration (s) on rotarod ([5]; 30 mg/kg, 1 h): 195 ± 6 s | formalin‐induced pain responses, late phase ([6]; 3 mg/kg p.o. 1 hour before formalin): significantly reduced | formalin‐induced pain responses, early phase ([6]; 0.3‐3 mg/kg p.o. 1 hour before formalin): Neither PKM‐833 nor pregabalin changed | mechanical allodynia (PWT), CFA‐induced inflammatory pain ([2]; 0.3 to 3 mg/kg p.o.): significantly suppressed | AEA concentrations in rat brain, time course ([7]; 1 mg/kg p.o., 1 to 48 hours before decapitation): significantly elevated for 8 hours but not at 24 and 48 hours | AEA concentrations in rat brain, dose dependence ([7]; 0.3‐3 mg/kg p.o., 1 hour before decapitation): significant effects at doses of 1 and 3 mg/kg | inhibition of human MAGL [8]: did not inhibit | IC50 (PAF (h)): 2300 nM | half-life ([9]; iv, 1 mg/kg): 5.8 h | bioavailability ([9]; po): 41 to 91% | IC50 (human FAAH): 8.8 ± 3 nM | selectivity against other molecular targets (human FAAH; FAAH versus 137 other molecular targets): more than 200 fold

CC(C)C[C@H](CN)CC(=O)O [Pregabalin, 3(S)‐(aminomethyl)‐5‐methylhexanoic acid, reference compound]
mechanical allodynia (PWT), CCI‐induced neuropathic pain ([4]; pregabalin 30 mg/kg p.o.): significantly antagonized | Duration (s) on rotarod ([5]; 10 mg/kg, 2 h): 199 ± 1 s | Duration (s) on rotarod ([5]; 30 mg/kg, 2 h): 167 ± 14 s | formalin‐induced pain responses, early phase [6, 12]: Neither PKM‐833 nor pregabalin changed | formalin‐induced pain responses, late phase [6, 12]: significantly reduced

NC(=O)c1cccc(-c2cccc(OC(=O)NC3CCCCC3)c2)c1 [URB597, (3'‐(aminocarbonyl)[1,1'‐biphenyl]‐3‐yl)‐cyclohexylcarbamate]
partial sciatic nerve ligation‐induced mechanical allodynia [10]: had no improvement | spinal nerve ligation‐induced mechanical allodynia [11]: improved

CS(=O)(=O)O.Cc1c(C(=O)c2cccc3ccccc23)c2cccc3c2n1[C@H](CN1CCOCC1)CO3 [WIN 55,212‐2, (R)‐(+)‐(2,3; dihydro‐5‐methyl‐3‐(4‐morpholinylmethyl)pyrrolo[1.2.3‐de]‐1,4‐benzoxazin‐6‐yl)‐1‐naphthalenylmethanone mesylate, reference compound]
Duration (s), catalepsy (catalepsy in rats; 3 mg/kg, s.c., 1 h): 13 ± 2 s | Duration (s), catalepsy (catalepsy in rats; 3 mg/kg, s.c., 4 h): 77 ± 7 s
